Activity calls are given as the source filed them. The rule behind the calls is not given here.
Key:
[1] = target: Survival motor neuron protein (Homo sapiens) (UniProt Q16637); assay: Activation of SMN expressed in HEK293 cells assessed as rate of induction by SMN2-promotor driven luciferase reporter gene assay relative to basal level; format: cell-based; design: concentration or dose not given beside the values
Outline: (§1)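 HEK-293 cells stably carrying the SMN2 reporter construct, kept in DMEM with 10% FCS, glutamax, pyruvate, pen/strep and 200 µg/mL hygromycin, and assayed without hygromycin. 2,000 cells/well were plated and adhered overnight at 37 °C, 5% CO2. Compounds were added as a 7-point titration, 50 µM to 25 nM final, in 0.46% DMSO, for 30–36 h. OneGlo luminescence was normalized to 4.5 mM sodium butyrate (100%) and DMSO (0%).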

[2] = target: Survival motor neuron protein (Homo sapiens) (UniProt Q16637); assay: Activation of SMN expressed in HEK293 cells assessed as concentration required to reach 50% of maximum luciferase signal by SMN2-promotor driven luciferase reporter gene assay; format: cell-based; outline: as §1

Chain of Survival motor neuron protein (Homo sapiens) (Q16637 whole entry): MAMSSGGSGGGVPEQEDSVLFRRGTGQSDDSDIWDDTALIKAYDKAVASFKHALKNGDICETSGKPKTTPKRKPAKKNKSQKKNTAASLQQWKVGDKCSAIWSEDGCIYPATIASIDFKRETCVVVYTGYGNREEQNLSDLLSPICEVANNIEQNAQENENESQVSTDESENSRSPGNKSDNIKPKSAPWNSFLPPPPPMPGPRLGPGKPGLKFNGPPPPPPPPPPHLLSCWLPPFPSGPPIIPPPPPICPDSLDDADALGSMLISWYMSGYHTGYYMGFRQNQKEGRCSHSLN

Row | SMILES | Activity [1] [%] | Activity [2]
1 | NC(=O)C1CCN(c2nc(-c3ccc4ccccc4c3)cs2)CC1 | 162 | 7.72 µM
2 | Cc1noc(C)c1-c1csc(N2CCC(C(N)=O)CC2)n1 |  | inactive
3 | COc1ccccc1-c1csc(N2CCC(C(N)=O)CC2)n1 |  | inactive
4 | NC(=O)C1CCN(c2nc(-c3ccc4occc(=O)c4c3)cs2)CC1 | 589 | 15.4 µM
5 | NC(=O)C1CCN(c2ncc(Br)s2)CC1 |  | inactive
6 | NC(=O)C1CCN(c2ncc(-c3cccc(N4CCCCC4)c3)s2)CC1 | 565 | 1.54 µM
7 | N#Cc1ccc(-c2csc(N3CCC(C(N)=O)CC3)n2)cc1 | 49 | 9.72 µM
8 | O=C(Nc1ccccc1)C1CCN(c2nc(-c3ccc(Br)cc3)cs2)CC1 | 262 | 2.44 µM
9 | NC(=O)C1CCN(c2nc(-c3cccc(Cl)c3)cs2)CC1 | 53 | 12.2 µM
10 | NC(=O)C1CCN(c2ncc(-c3ccc(Br)cc3)s2)CC1 | 599 | 0.224 µM
11 | CN(C)c1cccc(-c2nccc(N3CCC(C(N)=O)CC3)n2)c1 | 306 | 12.2 µM
12 | CC(=O)c1cccc(-c2csc(N3CCC(C(N)=O)CC3)n2)c1 | 356 | 3.87 µM
13 | O=C(c1ccccc1)N1CCN(c2nc(-c3ccc(Br)cc3)cs2)CC1 |  | inactive
14 | CS(=O)(=O)c1ccccc1-c1csc(N2CCC(C(N)=O)CC2)n1 |  | inactive
15 | O=S(=O)(c1ccccc1)N1CCN(c2nc(-c3ccc(Br)cc3)cs2)CC1 |  | inactive
16 | CN(C)c1cccc(-c2cc(N3CCC(C(N)=O)CC3)ncn2)c1 | 81 | 3.87 µM
17 | CS(=O)(=O)c1ccc(-c2csc(N3CCC(C(N)=O)CC3)n2)cc1 |  | inactive
18 | NC(=O)C1CCN(c2nc(-c3ccc(N4CCCCC4)nc3)cs2)CC1 |  | 6.13 µM
19 | NC(=O)C1CCN(c2ncc(-c3cccc(F)c3)s2)CC1 | 601 | 2.44 µM
20 | NC(=O)C1CCN(c2nc(-c3ccc(OC(F)(F)F)cc3)cs2)CC1 | 297 | 3.07 µM
21 | Cc1cnc(N2CCC(C(N)=O)CC2)nc1-c1cccc(N(C)C)c1 |  | inactive
22 | NC(=O)C1CCN(c2nc(-c3cccc([N+](=O)[O-])c3)cs2)CC1 | 20 | 3.87 µM
23 | NC(=O)C1CCN(c2nc(-c3ccc(F)cc3)cs2)CC1 | 288 | 3.87 µM

Row | SMILES | Activity [1] [%] | Activity [2]
24 | CS(=O)(=O)c1cccc(-c2csc(N3CCC(C(N)=O)CC3)n2)c1 |  | inactive
25 | O=C(C1CCN(c2nc(-c3ccc(Br)cc3)cs2)CC1)N1CCNCC1 |  | inactive
26 | CN(C)C(=O)c1ccc(-c2csc(N3CCC(C(N)=O)CC3)n2)cc1 | 51 | 12.2 µM
27 | O=C(C1CCN(c2nc(-c3ccc(Br)cc3)cs2)CC1)N1CCOCC1 | 77 | 30.8 µM
28 | CC(C)(C)c1ccc(-c2csc(N3CCC(C(N)=O)CC3)n2)cc1 | 243 | 3.87 µM
29 | NC1CCN(c2nc(-c3ccc(Br)cc3)cs2)CC1 | 182 | 2.44 µM
30 | CC(C)(C)OC(=O)NC1CCN(c2nc(-c3ccc(Br)cc3)cs2)CC1 |  | inactive
31 | NC(=O)C1CCN(c2nc(-c3cccc4sc5ccccc5c34)cs2)CC1 | 369 | 30.7 µM
32 | NC(=O)C1CCN(c2nc(-c3cccc4ccccc34)cs2)CC1 |  | inactive
33 | NC(=O)C1CCN(c2nc(-c3cccc(Br)c3)cs2)CC1 | 57 | 30.8 µM
34 | NC(=O)C1CCN(c2nc(-c3ccc4c(c3)OCC4)cs2)CC1 | 401 | 12.2 µM
35 | O=C(NCCc1ccccc1)C1CCN(c2nc(-c3ccc(Br)cc3)cs2)CC1 | 32 | 6.13 µM
36 | CNC(=O)C1CCN(c2nc(-c3ccc(Br)cc3)cs2)CC1 | 101 | 7.72 µM
37 | NC(=O)C1CCN(c2nc(-c3cccc(C(F)(F)F)c3)cs2)CC1 |  | 3.87 µM
38 | NC(=O)C1CCN(c2ncc(-c3ccc4c(c3)OCCO4)s2)CC1 | 424 | 0.097 µM
39 | NC(=O)C1CCN(c2nccc(-c3ccc4c(c3)OCCO4)n2)CC1 | 364 | 1.22 µM
40 | O=C(NCCCc1ccccc1)C1CCN(c2nc(-c3ccc(Br)cc3)cs2)CC1 |  | inactive
41 | CC(C)Oc1ccc(-c2csc(N3CCC(C(N)=O)CC3)n2)cc1 | 178 | 3.87 µM
42 | CCOC(=O)C1CCN(c2nc(-c3ccc(Br)cc3)cs2)CC1 | 550 | 7.72 µM
43 | c1c[nH]c(C2CCN(c3ncc(-c4ccc5c(c4)OCCCO5)s3)CC2)n1 | 129 | 2.44 µM
44 | Cc1ccc(-c2ccnc(N3CCC(C(N)=O)CC3)n2)cc1 | 444 | 0.387 µM
45 | NC(=O)C1CCN(c2nc(-c3cccc(F)c3)cs2)CC1 | 64 | 9.72 µM
46 | NC(=O)C1CCN(c2nc(-c3ccc([N+](=O)[O-])cc3)cs2)CC1 | 254 | 15.4 µM

Row | SMILES | Activity [1] [%] | Activity [2]
47 | NC(=O)C1CCN(c2nc(-c3ccccc3C(F)(F)F)cs2)CC1 |  | inactive
48 | CC(=O)NC1CCN(c2nc(-c3ccc(Br)cc3)cs2)CC1 | -57 | 15.4 µM
49 | NC(=O)C1CCN(c2nc(-c3ccc(-c4ccccc4)cc3)cs2)CC1 | 58 | 24.4 µM
50 | COc1cccc(-c2csc(N3CCC(C(N)=O)CC3)n2)c1 | 357 | 1.94 µM
51 | NC(=O)C1CCN(c2nc(-c3ccccc3F)cs2)CC1 | 274 | 2.44 µM
52 | CN(C)c1cccc(-c2nc(N3CCC(C(N)=O)CC3)ncc2F)c1 | 373 | 0.387 µM
53 | NC(=O)C1CCN(c2ncc(-c3cccc(N4CCOCC4)c3)s2)CC1 | 275 | 2.44 µM
54 | COc1cc(OC)cc(-c2csc(N3CCC(C(N)=O)CC3)n2)c1 | 45 | 7.72 µM
55 | Cc1cccc(-c2csc(N3CCC(C(N)=O)CC3)n2)c1 | 187 | 30.7 µM
56 | NC(=O)C1CCN(c2nc(-c3ccccc3)cs2)CC1 | 167 | 7.72 µM
57 | NC(=O)C1CCN(c2nccc(-c3ccc4c(c3)OCCCO4)n2)CC1 | 234 | 1.54 µM
58 | NC(=O)C1CCN(c2nc(-c3cc4ccccc4o3)cs2)CC1 |  | 15.4 µM
59 | Brc1ccc(-c2csc(N3CCCCC3)n2)cc1 | 272 | 19.4 µM
60 | NC(=O)C1CCN(c2ncc(-c3ccc(Cl)cc3)s2)CC1 | 498 | 0.154 µM
61 | CN(C)C(=O)C1CCN(c2nc(-c3ccc(Br)cc3)cs2)CC1 | 43 | 30.8 µM
62 | Brc1ccc(-c2csc(N3CCOCC3)n2)cc1 |  | inactive
63 | CC(C(=O)O)c1ccc(N2Cc3ccccc3C2=O)cc1 (stereo unspecified) |  | > 1 µM
64 | NC(=O)C1CCN(c2nc(-c3ccc(Oc4ccccc4)cc3)cs2)CC1 | 240 | 4.87 µM
65 | CS(=O)(=O)N1CCN(c2nc(-c3ccc(Br)cc3)cs2)CC1 |  | inactive
66 | CC(C)Oc1cccc(-c2csc(N3CCC(C(N)=O)CC3)n2)c1 | 605 | 0.77 µM
67 | NC(=O)C1CCN(c2nc(-c3ccc(OCc4ccccc4)cc3)cs2)CC1 |  | inactive
68 | NC(=O)C1CCN(c2nc(-c3cccnc3)cs2)CC1 |  | inactive
69 | NC(=O)C1CCN(c2ncc(-c3ccc4c(c3)OCO4)s2)CC1 | 590 | 0.049 µM

Row | SMILES | Activity [1] [%] | Activity [2]
70 | O=C(NCc1ccccc1)C1CCN(c2nc(-c3ccc(Br)cc3)cs2)CC1 |  | inactive
71 | NC(=O)C1CCN(c2nc(-c3ccc4c(c3)OCO4)cs2)CC1 | 359 | 2.44 µM
72 | CC(=O)Nc1ccc(-c2csc(N3CCC(C(N)=O)CC3)n2)cc1 |  | inactive
73 | CN(C)c1cccc(-c2cnc(N3CCC(c4ncc[nH]4)CC3)s2)c1 | 188 | 7.72 µM
74 | COc1cc(-c2csc(N3CCC(C(N)=O)CC3)n2)cc(OC)c1OC | 73 | 19.4 µM
75 | NC(=O)C1CCN(c2nc(-c3ccc4c(c3)OCCO4)cs2)CC1 | 459 | 0.77 µM
76 | CN(C)c1cccc(-c2nnc(N3CCC(C(N)=O)CC3)s2)c1 | 448 | 0.387 µM
77 | O=C(NCCCCc1ccccc1)C1CCN(c2nc(-c3ccc(Br)cc3)cs2)CC1 |  | inactive
78 | COc1ccc(-c2csc(N3CCC(C(N)=O)CC3)n2)cc1 | 209 | 7.72 µM
79 | NC(=O)C1CCN(c2nccc(-c3ccc(Br)cc3)n2)CC1 | 387 | 0.387 µM
80 | NC(=O)C1CCN(c2ncc(Br)cn2)CC1 |  | inactive
81 | NC(=O)C1CCN(c2nnc(-c3ccc(Br)cc3)s2)CC1 |  | inactive
82 | NC(=O)C1CCN(c2nc(-c3ccc(N)cc3)cs2)CC1 |  | inactive
83 | N#Cc1ccccc1-c1csc(N2CCC(C(N)=O)CC2)n1 |  | inactive
84 | O=C(c1ccco1)N1CCN(c2nc(-c3ccc(Br)cc3)cs2)CC1 |  | inactive
85 | N#Cc1cccc(-c2csc(N3CCC(C(N)=O)CC3)n2)c1 |  | inactive
86 | CN(C)c1ccccc1-c1csc(N2CCC(C(N)=O)CC2)n1 |  | inactive
87 | NC(=O)C1CCN(c2nc(-c3ccccc3Br)cs2)CC1 |  | inactive
88 | NC(=O)C1CCN(c2nc(-c3ccccc3[N+](=O)[O-])cs2)CC1 |  | inactive
89 | NC(=O)C1CCN(c2nccc(Cl)n2)CC1 |  | inactive
90 | NC(=O)C1CCN(c2nc(-c3cccc(N)c3)cs2)CC1 |  | inactive
91 | CC(=O)C1CCN(c2ncc(-c3ccc4c(c3)OCCCO4)s2)CC1 |  | inactive
92 | NC(=O)C1CCN(c2nc(-c3ccccc3-c3ccccc3)cs2)CC1 |  | inactive

Reference: ChEMBL document CHEMBL1821687, “Discovery, synthesis, and biological evaluation of novel SMN protein modulators” (J Med Chem, 2011)
